According to ChEMBL document CHEMBL5303300, “EUbOPEN Chemogenomics Library - Multiplex” (2023):
Several values for one entry are separate records, joined by “and”; a condition that tells them apart may be missing. Equal values may be shown once.

Tested on: U2OS
Assay: Multiplex assay against U2OS
Type: toxicity, cell-based
Conditions: human, number of replicates 2
In short: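 Imaging took place on a CQ1 microscope at 37°C and 5% CO2 once compound had been added to live cells stained at seeding with Hoechst33342, BioTracker Green Microtubule Cytoskeleton Dye, MitoTracker Red and Annexin V Alexa Fluor 680. CellPathfinder machine-learning gating classed cells as Hoechst high-intensity objects or normal cells, classed normal cells as having healthy, pyknosed or fragmented nuclei, and classed pyknosed cells as mitotic or apoptotic. Tubulin, mitochondrial-mass and membrane-permeability phenotypes are per cents of the healthy-nucleus cells.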

[1] = 12 h, 1 µM, compound concentration 1 uM
[2] = 12 h, 10 µM, compound concentration 10 uM
[3] = 24 h, 1 µM, compound concentration 1 uM
[4] = 24 h, 10 µM, compound concentration 10 uM
[5] = 48 h, 1 µM, compound concentration 1 uM
[6] = 48 h, 10 µM, compound concentration 10 uM

CCCCOc1c(C(=O)c2c(F)cc(C)cc2F)c[nH]c2nncc1-2
Population Apoptotic (%) [1]: 54% and 60% | Population Healthy Nuclei (%) [1]: 52% and 86% | Population Hoechst High Intensity Objects (%) [1]: 0% | Population Membrane Permeable-Phenotype (%) [1]: 0% and 3% | Population Mitochondria Different-Phenotype (%) [1]: 0% and 1% | Population Mitotic Cells (%) [1]: 45% and 40% | Population Normal (%) [1]: 100% | Population Pyknosed Nuclei (%) [1]: 20% and 9% | Population Tubulin-Different-Phenotype (%) [1]: 89% and 86% | Population Apoptotic (%) [2]: 42% and 84% | Population Fragmented Nuclei (%) [2]: 19% and 8% | Population Healthy Nuclei (%) [2]: 29% and 79% | Population Hoechst High Intensity Objects (%) [2]: 0% | Population Membrane Permeable-Phenotype (%) [2]: 2% and 1% | Population Mitochondria Different-Phenotype (%) [2]: 0% | Population Normal (%) [2]: 100% | Population Tubulin-Different-Phenotype (%) [2]: 73% and 91% | Total Cell Count [2]: 143 and 207 | Population Apoptotic (%) [3]: 46% and 62% | Population Fragmented Nuclei (%) [3]: 10% and 5% | Population Healthy Nuclei (%) [3]: 52% and 82% | Population Hoechst High Intensity Objects (%) [3]: 0% | Population Membrane Permeable-Phenotype (%) [3]: 0% and 1% | Population Mitochondria Different-Phenotype (%) [3]: 0% | Population Mitotic Cells (%) [3]: 53% and 37% | Population Normal (%) [3]: 100% | Population Tubulin-Different-Phenotype (%) [3]: 76% and 79% | Population Apoptotic (%) [4]: 41% and 66% | Population Hoechst High Intensity Objects (%) [4]: 1% and 0% | Population Membrane Permeable-Phenotype (%) [4]: 6% and 2% | Population Mitochondria Different-Phenotype (%) [4]: 0% | Population Mitotic Cells (%) [4]: 58% and 33% | Population Normal (%) [4]: 98% and 100% | Population Tubulin-Different-Phenotype (%) [4]: 81% and 86% | Total Cell Count [4]: 187 and 205 | Population Apoptotic (%) [5]: 37% and 67% | Population Fragmented Nuclei (%) [5]: 5% and 4% | Population Healthy Nuclei (%) [5]: 71% and 88% | Population Hoechst High Intensity Objects (%) [5]: 0% | Population Membrane Permeable-Phenotype (%) [5]: 4% and 2% | Population Mitochondria Different-Phenotype (%) [5]: 4% and 1% | Population Mitotic Cells (%) [5]: 62% and 32% | Population Normal (%) [5]: 100% and 99% | Population Tubulin-Different-Phenotype (%) [5]: 77% and 74% | Population Apoptotic (%) [6]: 35% and 75% | Population Hoechst High Intensity Objects (%) [6]: 0% | Population Membrane Permeable-Phenotype (%) [6]: 7% and 4% | Population Mitochondria Different-Phenotype (%) [6]: 0% | Population Mitotic Cells (%) [6]: 64% and 24% | Population Normal (%) [6]: 100% | Population Tubulin-Different-Phenotype (%) [6]: 73% and 77% | Total Cell Count [6]: 291 and 241

CCn1ccc(Nc2ncc3c(n2)-c2c(nn(C)c2-c2ccc(-c4cnn(C)c4)cc2Cl)CC3)n1
Population Apoptotic (%) [1]: 62% and 57% | Population Fragmented Nuclei (%) [1]: 5% and 15% | Population Healthy Nuclei (%) [1]: 83% and 63% | Population Hoechst High Intensity Objects (%) [1]: 0% | Population Mitochondria Different-Phenotype (%) [1]: 1% and 9% | Population Mitotic Cells (%) [1]: 37% and 42% | Population Normal (%) [1]: 100% | Population Pyknosed Nuclei (%) [1]: 11% and 21% | Population Tubulin-Different-Phenotype (%) [1]: 78% and 47% | Population Apoptotic (%) [2]: 62% and 66% | Population Fragmented Nuclei (%) [2]: 3% and 4% | Population Healthy Nuclei (%) [2]: 71% and 83% | Population Hoechst High Intensity Objects (%) [2]: 0% | Population Membrane Permeable-Phenotype (%) [2]: 13% and 4% | Population Mitochondria Different-Phenotype (%) [2]: 8% and 4% | Population Mitotic Cells (%) [2]: 37% and 33% | Population Normal (%) [2]: 100% | Population Pyknosed Nuclei (%) [2]: 25% and 11% | Population Tubulin-Different-Phenotype (%) [2]: 39% and 29% | Population Apoptotic (%) [3]: 70% and 62% | Population Healthy Nuclei (%) [3]: 85% and 64% | Population Hoechst High Intensity Objects (%) [3]: 0% | Population Mitochondria Different-Phenotype (%) [3]: 1% and 6% | Population Mitotic Cells (%) [3]: 29% and 37% | Population Normal (%) [3]: 99% and 100% | Population Pyknosed Nuclei (%) [3]: 9% and 17% | Population Tubulin-Different-Phenotype (%) [3]: 76% and 37% | Population Apoptotic (%) [4]: 83% and 63% | Population Fragmented Nuclei (%) [4]: 8% and 5% | Population Healthy Nuclei (%) [4]: 75% and 82% | Population Hoechst High Intensity Objects (%) [4]: 0% | Population Membrane Permeable-Phenotype (%) [4]: 7% and 2% | Population Mitochondria Different-Phenotype (%) [4]: 18% and 6% | Population Mitotic Cells (%) [4]: 16% and 36% | Population Normal (%) [4]: 100% | Population Pyknosed Nuclei (%) [4]: 16% and 11% | Population Tubulin-Different-Phenotype (%) [4]: 44% and 29% | Population Apoptotic (%) [5]: 63% and 100% | Population Healthy Nuclei (%) [5]: 89% and 77% | Population Hoechst High Intensity Objects (%) [5]: 0% | Population Membrane Permeable-Phenotype (%) [5]: 1% and 8% | Population Mitochondria Different-Phenotype (%) [5]: 0% and 4% | Population Normal (%) [5]: 100% | Population Pyknosed Nuclei (%) [5]: 7% and 9% | Population Tubulin-Different-Phenotype (%) [5]: 81% and 40% | Population Apoptotic (%) [6]: 68% and 75% | Population Fragmented Nuclei (%) [6]: 8% and 3% | Population Healthy Nuclei (%) [6]: 55% and 80% | Population Hoechst High Intensity Objects (%) [6]: 0% | Population Membrane Permeable-Phenotype (%) [6]: 4% and 3% | Population Mitochondria Different-Phenotype (%) [6]: 12% and 4% | Population Mitotic Cells (%) [6]: 31% and 25% | Population Normal (%) [6]: 100% and 99% | Population Pyknosed Nuclei (%) [6]: 35% and 16% | Population Tubulin-Different-Phenotype (%) [6]: 44% and 35%

COCCN1CCN(CCn2ccc(Nc3ncc4c(n3)-c3c(nn(C)c3-c3ccccc3)C[C@H]4C)n2)CC1
Population Apoptotic (%) [1]: 40% and 50% | Population Healthy Nuclei (%) [1]: 84% and 72% | Population Hoechst High Intensity Objects (%) [1]: 0% | Population Membrane Permeable-Phenotype (%) [1]: 1% and 5% | Population Mitochondria Different-Phenotype (%) [1]: 0% | Population Mitotic Cells (%) [1]: 59% and 50% | Population Normal (%) [1]: 100% | Population Pyknosed Nuclei (%) [1]: 11% and 7% | Population Tubulin-Different-Phenotype (%) [1]: 82% and 40% | Population Apoptotic (%) [2]: 46% and 63% | Population Fragmented Nuclei (%) [2]: 8% and 4% | Population Healthy Nuclei (%) [2]: 61% and 79% | Population Hoechst High Intensity Objects (%) [2]: 0% | Population Membrane Permeable-Phenotype (%) [2]: 6% and 7% | Population Mitochondria Different-Phenotype (%) [2]: 6% and 8% | Population Mitotic Cells (%) [2]: 53% and 36% | Population Normal (%) [2]: 100% and 99% | Population Pyknosed Nuclei (%) [2]: 30% and 16% | Population Tubulin-Different-Phenotype (%) [2]: 20% and 35% | Population Apoptotic (%) [3]: 58% and 83% | Population Fragmented Nuclei (%) [3]: 2% and 10% | Population Healthy Nuclei (%) [3]: 86% and 81% | Population Hoechst High Intensity Objects (%) [3]: 0% | Population Membrane Permeable-Phenotype (%) [3]: 0% and 7% | Population Mitochondria Different-Phenotype (%) [3]: 0% and 1% | Population Mitotic Cells (%) [3]: 41% and 16% | Population Normal (%) [3]: 100% | Population Pyknosed Nuclei (%) [3]: 11% and 8% | Population Tubulin-Different-Phenotype (%) [3]: 83% and 47% | Population Apoptotic (%) [4]: 86% and 70% | Population Fragmented Nuclei (%) [4]: 12% and 4% | Population Healthy Nuclei (%) [4]: 63% and 78% | Population Hoechst High Intensity Objects (%) [4]: 0% | Population Membrane Permeable-Phenotype (%) [4]: 5% and 4% | Population Mitochondria Different-Phenotype (%) [4]: 5% and 12% | Population Mitotic Cells (%) [4]: 13% and 29% | Population Normal (%) [4]: 100% | Population Pyknosed Nuclei (%) [4]: 23% and 16% | Population Tubulin-Different-Phenotype (%) [4]: 40% and 37% | Population Apoptotic (%) [5]: 58% and 45% | Population Fragmented Nuclei (%) [5]: 10% and 1% | Population Healthy Nuclei (%) [5]: 68% and 89% | Population Hoechst High Intensity Objects (%) [5]: 0% | Population Membrane Permeable-Phenotype (%) [5]: 9% and 1% | Population Mitochondria Different-Phenotype (%) [5]: 0% | Population Mitotic Cells (%) [5]: 41% and 54% | Population Normal (%) [5]: 100% | Population Pyknosed Nuclei (%) [5]: 21% and 8% | Population Tubulin-Different-Phenotype (%) [5]: 54% and 80% | Population Apoptotic (%) [6]: 88% and 91% | Population Fragmented Nuclei (%) [6]: 12% and 6% | Population Healthy Nuclei (%) [6]: 70% and 78% | Population Hoechst High Intensity Objects (%) [6]: 0% | Population Membrane Permeable-Phenotype (%) [6]: 10% | Population Mitochondria Different-Phenotype (%) [6]: 2% and 9% | Population Mitotic Cells (%) [6]: 11% and 8% | Population Normal (%) [6]: 100% and 99% | Population Pyknosed Nuclei (%) [6]: 16% and 14% | Population Tubulin-Different-Phenotype (%) [6]: 38% and 34%
